# Columns and labels:
# Format in all cases: biochemical
# h-NTPDase1 = target: T1, h-NTPDase1 (Homo sapiens, UniProt P49961); assay: h-NTPDase1 enzyme inhibition, malachite green assay; details: for inhibition at 100 µM: read-out: h-NTPDase1 % inhibition ± S.D
# T1 sequence (P49961 1-510): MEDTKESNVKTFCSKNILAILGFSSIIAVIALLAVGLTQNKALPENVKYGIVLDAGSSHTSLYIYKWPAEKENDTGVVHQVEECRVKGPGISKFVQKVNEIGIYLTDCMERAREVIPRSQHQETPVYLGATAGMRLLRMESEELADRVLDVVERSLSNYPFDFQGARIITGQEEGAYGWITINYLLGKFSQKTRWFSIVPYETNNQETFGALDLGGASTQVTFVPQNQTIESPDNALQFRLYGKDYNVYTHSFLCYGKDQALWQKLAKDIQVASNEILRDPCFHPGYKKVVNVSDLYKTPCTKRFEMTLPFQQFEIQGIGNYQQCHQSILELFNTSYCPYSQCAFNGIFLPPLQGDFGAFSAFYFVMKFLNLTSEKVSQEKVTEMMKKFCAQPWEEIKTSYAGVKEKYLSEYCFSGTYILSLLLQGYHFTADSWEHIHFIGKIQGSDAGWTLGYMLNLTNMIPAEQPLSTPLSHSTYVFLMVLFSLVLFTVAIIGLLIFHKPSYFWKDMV
# Outline: (§1)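 Malachite green assay in 50 mM Tris-HCl, 5 mM CaCl2, pH 7.4. Test compound at 100 μM, in triplicate, incubated 10 min with enzyme: h-NTPDase1 12 ng, h-NTPDase2 37 ng, h-NTPDase3 43 ng, h-NTPDase8 63 ng. Plate read at 630 nm, then substrate (100 μM) added and incubated 15 min at 37 °C. Malachite green reagent added and reading taken up to 6 min.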
# h-NTPDase2 = target: T2, h-NTPDase2 (Homo sapiens, UniProt Q9Y5L3); assay: h-NTPDase2 enzyme inhibition, malachite green assay; details: for h-NTPDase2 IC50 ± SEM: triplicate, determined for compounds with over 50% inhibition at 100 μM; for inhibition at 100 µM: read-out: h-NTPDase2 % inhibition ± S.D
# T2 sequence (Q9Y5L3 1-495): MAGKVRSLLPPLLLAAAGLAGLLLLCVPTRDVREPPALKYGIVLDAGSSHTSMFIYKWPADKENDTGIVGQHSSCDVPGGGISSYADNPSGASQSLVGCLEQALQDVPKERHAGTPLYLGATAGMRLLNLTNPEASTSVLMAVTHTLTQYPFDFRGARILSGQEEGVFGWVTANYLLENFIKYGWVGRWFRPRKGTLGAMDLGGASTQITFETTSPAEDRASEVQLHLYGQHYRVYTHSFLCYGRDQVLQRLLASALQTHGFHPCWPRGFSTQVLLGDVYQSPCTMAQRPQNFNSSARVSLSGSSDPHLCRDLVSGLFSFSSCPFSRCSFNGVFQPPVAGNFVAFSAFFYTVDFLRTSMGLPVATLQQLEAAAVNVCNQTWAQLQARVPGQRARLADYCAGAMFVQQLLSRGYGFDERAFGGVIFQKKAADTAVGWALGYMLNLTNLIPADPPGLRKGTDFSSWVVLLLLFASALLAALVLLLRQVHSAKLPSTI
# Outline: as §1
# h-NTPDase3 = target: T3, h-NTPDase3 (Homo sapiens, UniProt O75355); assay: h-NTPDase3 enzyme inhibition, malachite green assay
# T3 sequence (O75355 1-529): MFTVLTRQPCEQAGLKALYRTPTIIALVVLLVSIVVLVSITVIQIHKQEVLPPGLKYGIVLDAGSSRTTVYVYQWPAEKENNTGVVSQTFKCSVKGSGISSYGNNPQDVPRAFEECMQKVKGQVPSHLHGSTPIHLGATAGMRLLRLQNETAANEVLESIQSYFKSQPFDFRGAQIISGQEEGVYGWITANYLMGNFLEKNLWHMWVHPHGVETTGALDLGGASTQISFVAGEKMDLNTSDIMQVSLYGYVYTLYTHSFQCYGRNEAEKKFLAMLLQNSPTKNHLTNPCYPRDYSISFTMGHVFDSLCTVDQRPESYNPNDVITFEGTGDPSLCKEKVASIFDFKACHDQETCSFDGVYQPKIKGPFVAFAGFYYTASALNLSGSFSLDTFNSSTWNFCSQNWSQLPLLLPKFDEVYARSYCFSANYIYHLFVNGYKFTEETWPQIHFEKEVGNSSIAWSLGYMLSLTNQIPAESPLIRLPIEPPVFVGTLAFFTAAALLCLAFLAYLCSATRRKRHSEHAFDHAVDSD
# Outline: as §1
# h-NTPDase8 = target: T4, h-NTPDase8 (Homo sapiens, UniProt Q5MY95); assay: h-NTPDase8 enzyme inhibition, malachite green assay; details: for inhibition at 100 µM: read-out: h-NTPDase8 % inhibition ± S.D
# T4 sequence (Q5MY95 1-495): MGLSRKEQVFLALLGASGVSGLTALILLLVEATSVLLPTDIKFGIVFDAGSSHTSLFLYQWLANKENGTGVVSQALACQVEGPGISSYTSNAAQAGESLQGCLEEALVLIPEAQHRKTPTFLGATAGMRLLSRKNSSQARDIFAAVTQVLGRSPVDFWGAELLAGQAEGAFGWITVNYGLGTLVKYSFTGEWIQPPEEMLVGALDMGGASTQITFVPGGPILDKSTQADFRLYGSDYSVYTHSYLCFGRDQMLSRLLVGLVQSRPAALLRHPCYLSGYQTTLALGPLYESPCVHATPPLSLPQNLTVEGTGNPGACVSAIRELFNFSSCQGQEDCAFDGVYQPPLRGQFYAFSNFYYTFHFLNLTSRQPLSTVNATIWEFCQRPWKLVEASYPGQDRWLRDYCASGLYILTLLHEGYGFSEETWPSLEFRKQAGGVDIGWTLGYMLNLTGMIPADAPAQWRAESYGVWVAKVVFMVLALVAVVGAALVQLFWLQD
# Outline: as §1
inhibition at 100 µM (h-NTPDase1) [%],IC50 (h-NTPDase2) [nM],h-NTPDase2 IC50 ± SEM (h-NTPDase2),IC50 (h-NTPDase3) [nM],IC50 (h-NTPDase8) [nM],inhibition at 100 µM (h-NTPDase8) [%],IC50 (h-NTPDase1) [nM],inhibition at 100 µM (h-NTPDase2) [%],inhibition at 100 µM (h-NTPDase3; read-out: h-NTPDase3 % inhibition ± S.D) [%],SMILES
36 ± 2.4,130 ± 10,sub-micromolar,200 ± 70,2460 ± 90,,,,,"O=C(NC1CC1)c1cc(S(=O)(=O)NC2CC2)ccc1Cl [4d, 2-chloro-N-cyclopropyl-5-(N-cyclopropylsulfamoyl)benzamide]"
,,,,101000 ± 2340,,,,,"Cc1ccc(C(=O)Nc2ccc(S(=O)(=O)O)c3cc(S(=O)(=O)O)cc(S(=O)(=O)O)c23)cc1NC(=O)c1cccc(NC(=O)Nc2cccc(C(=O)Nc3cc(C(=O)Nc4ccc(S(=O)(=O)O)c5cc(S(=O)(=O)O)cc(S(=O)(=O)O)c45)ccc3C)c2)c1 [Suramin, reference compound]"
,,,720 ± 110,,32 ± 3.5,2880 ± 130,43 ± 1.4,,"O=C(c1cc(S(=O)(=O)Nc2ccc(Br)cc2)ccc1Cl)N1CCOCC1 [3i, N-(4-bromophenyl)-4-chloro-3-(morpholine-4-carbonyl)benzenesulfonamide]"
3 ± 1.2,,,,280 ± 70,,,19 ± 0.9,41 ± 1.4,"O=C(O)c1cc(S(=O)(=O)NC2CC2)ccc1Cl [2d, 2-chloro-5-(N-cyclopropylsulfamoyl)benzoic acid]"

# Further lines, the molecule ahead of its results:
SMILES,inhibition at 100 µM (h-NTPDase1) [%],IC50 (h-NTPDase2) [nM],h-NTPDase2 IC50 ± SEM (h-NTPDase2),IC50 (h-NTPDase3) [nM],IC50 (h-NTPDase8) [nM],inhibition at 100 µM (h-NTPDase8) [%],IC50 (h-NTPDase1) [nM],inhibition at 100 µM (h-NTPDase2) [%],inhibition at 100 µM (h-NTPDase3; read-out: h-NTPDase3 % inhibition ± S.D) [%]
"COc1ccc(NC(=O)c2cc(S(=O)(=O)NCc3ccccc3)ccc2Cl)cc1 [3j, 5-(N-benzylsulfamoyl)-2-chloro-N-(4-methoxyphenyl)benzamide]",37 ± 1.3,290 ± 70,sub-micromolar,3160 ± 120,,36 ± 1.7,,,
"COc1ccc(NC(=O)c2cccc(S(=O)(=O)N3CCOCC3)c2)cc1 [3f, N-(4-methoxyphenyl)-3-(morpholinosulfonyl)benzamide]",,270 ± 80,sub-micromolar,6710 ± 40,,29 ± 4.5,> 100000,,

# Reference: PMC10335114 (RSC Advances, 2023)
